Compound activity as filed in PubChem.
Hits are enriched below; roughly 5.9% of the tested compounds scored in any of these assays.
Pf Dd2 growth: P. falciparum Dd2 growth inhibition. SYBR Green, 72 h; stronger effect = lower value. activity change, % at 10 µM. 2.3% of 94,000 active; in the data active means activity change below about -80%; inconclusive means no clear call, values can overlap the other calls
KDM4C inh: KDM4C (human) demethylase inhibition | Q9H3R0 | GST-KDM4C 2-372, H3K9me3 peptide, LANCE TR-FRET | inhibition, % at 12.5 µM | 0.15% of 96,000 active | AID 720574;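 active means mean replicate inhibition above about 25%, with at least 55% of replicates also reaching it, limit read from the data, passing the limit was not always enough; inconclusive means only one of those two conditions met; inactive means neither condition met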
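Material: GST-tagged GASC-1 (JMJD2C) catalytic fragment, aa 2-372 / Quantity: enzyme final amount 10 nM / Medium: HEPES buffer, pH 7.5, plus ascorbate / Doses: one test concentration per compound / Incubation: 30 min reaction, 60 min detection, RT / Measured by: LANCE TR-FRET / Read-out: inhibition from TR-FRET ratio decrease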
IDH1 mut inh: IDH1 R132H (human) inhibition; IDH1 R132H reductase, diaphorase/resazurin fluorescence, 60 min; inhibition, % at 10 µM; 0.18% of 70,000 active; AID 624101; in the data active means inhibition above about 34%; inconclusive means no clear call, values can overlap the other calls; inactive means below about 11%;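 further: 0% = DMSO and 100% = no enzyme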
Target sequence (O75874 whole entry R132H): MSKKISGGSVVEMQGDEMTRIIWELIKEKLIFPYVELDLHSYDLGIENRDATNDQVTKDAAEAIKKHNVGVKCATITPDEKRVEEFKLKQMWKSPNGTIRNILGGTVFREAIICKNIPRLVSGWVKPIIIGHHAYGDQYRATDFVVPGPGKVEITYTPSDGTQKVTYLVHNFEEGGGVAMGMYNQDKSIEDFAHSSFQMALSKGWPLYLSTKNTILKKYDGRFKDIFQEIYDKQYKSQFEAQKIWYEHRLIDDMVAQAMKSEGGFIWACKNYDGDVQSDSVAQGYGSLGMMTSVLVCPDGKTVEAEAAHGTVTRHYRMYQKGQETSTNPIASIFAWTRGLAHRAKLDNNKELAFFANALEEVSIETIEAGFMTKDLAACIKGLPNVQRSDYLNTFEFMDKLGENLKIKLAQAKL
T cruzi growth-1: blocks T. cruzi growth in NIH3T3 culture; inhibition, % at 8.34 µM; T. cruzi beta-gal in NIH3T3, GalScreen luminescence, 90 h; 5.9% of 77,000 active; AID 624255;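 active means mean inhibition above about 93%, with at least 55% of replicates each passing it, limit read from the data, passing the limit was not always enough; inconclusive means only one of those two conditions holds; inactive means neither condition holds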
T cruzi growth-2: inhibitors of T. cruzi proliferation; inhibition, % at 8.35 µM; AID 651739; 72% of 5,600 active; shares compounds with T cruzi growth-1; T. cruzi beta-gal in NIH3T3, GalScreen luminescence, 90 h;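 active means mean replicate inhibition above about 95% and at least 55% of replicates individually reaching it, limit read from the data; inconclusive means only one of the two criteria is met; inactive means neither criterion is met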
T cruzi growth-3: Trypanosoma cruzi proliferation inhibition; T. cruzi beta-gal in NIH3T3, GalScreen luminescence, 90 h; AID 651740; inhibition, % at 2.09 µM; 21% of 5,600 active; shares compounds with T cruzi growth-1;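 active means mean inhibition above about 95%, with at least 55% of replicates also reaching it, limit read from the data; inconclusive means meets just one of the two conditions; inactive means meets neither condition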;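 further: plate controls were neutral control median for no effect and positive control median for full effect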
3T3 cytotox: kills mouse NIH/3T3 fibroblasts; shares compounds with T cruzi growth-1; NIH/3T3 viability, CellTiter-Glo ATP luminescence, 90 h; cytotoxicity (signal decrease), % at 8.35 µM; 14% of 5,600 active;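 active means mean signal decrease across replicates above about 35% based on untreated-well scatter, with enough replicates individually passing, limit read from the data; inconclusive means no rule stated though some were filed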;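 further: 0% = median of neutral control wells and 100% = median of positive control wells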
NIH3T3 tox 2: kills mouse NIH/3T3 fibroblasts | shares compounds with T cruzi growth-1 | NIH/3T3 viability, CellTiter-Glo ATP luminescence, 90 h | 56% of 5,600 active | inhibition, % at 24.9 µM;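 active means mean loss of cell viability signal at or above a set limit, and enough replicates individually reaching it; inconclusive means meets only the mean limit or only the replicate share; inactive means meets neither condition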;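 further: 0% = median of neutral control wells and 100% = median of positive control wells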
* hit, by the source's call; u = inconclusive; x = not tested or not shown.

SMILES | Pf Dd2 growth | KDM4C inh | IDH1 mut inh | T cruzi growth-1 | T cruzi growth-2 | T cruzi growth-3 | 3T3 cytotox | NIH3T3 tox 2
COc1cccc(NC(=O)N(C)C[C@H]2Oc3cc(-c4ccccc4F)ccc3S(=O)(=O)N([C@H](C)CO)C[C@H]2C)c1 | -48 | x | x | 96* | 110* | 74 | 16 | 22
C[C@@H]1CN([C@H](C)CO)C(=O)c2cc(NC(=O)Nc3ccccc3)ccc2O[C@@H](C)CCCCO[C@@H]1CN(C)CC1CCCCC1 | u | -1 | -1 | 87 | x | x | x | x
CN(C)C(=O)c1cccc(-c2ccc([C@H]3[C@H](CO)N4CCCCN(CCC(F)(F)F)C[C@@H]34)cc2)c1 | -20 | 0 | x | 105* | 109* | 86 | 5 | 25*
CCN(CC(=O)Nc1cccc(Cl)c1C)S(=O)(=O)c1ccc(C)cc1 | x | x | -1 | x | x | x | x | x
C[C@@H]1CCCCO[C@@H](CN(C)S(=O)(=O)c2ccccc2)[C@@H](C)CN([C@@H](C)CO)C(=O)c2cc(NC(=O)Nc3ccccc3)ccc2O1 | -75 | x | -1 | 30 | x | x | x | x
COc1ccc(NC(=O)Cn2nc(C)c([N+](=O)[O-])c2C)c(OC)c1 | x | x | 0 | x | x | x | x | x
O=C(CC1CC1)Nc1ccc2c(c1)[C@H]1C[C@@H](CC(=O)N3CCCCC3)O[C@@H](CO)[C@H]1O2 | -16 | 1 | 0 | 86 | x | x | x | x
C[C@H](CO)N1C[C@H](C)[C@H](CN(C)Cc2ccc(C(=O)O)cc2)OCCCC[C@H](C)Oc2ccc(NC(=O)Nc3cccc4ccccc34)cc2C1=O | 9 | 1 | x | 29 | x | x | x | x
O=C(Nc1cccc(F)c1)N[C@H]1CC[C@@H](CCNS(=O)(=O)c2cccc(Cl)c2)O[C@H]1CO | -26 | -3 | 0 | 70 | x | x | x | x
C[C@@H]1CCCCO[C@H](CN(C)S(=O)(=O)c2ccccc2)[C@H](C)CN([C@H](C)CO)C(=O)c2cc(NC(=O)Nc3cccc4ccccc34)ccc2O1 | -71 | -3 | 2 | 108* | 106* | 110* | 12 | u
COCCN(C[C@@H]1N[C@@H](CO)[C@H]1c1ccc(-c2cccc(F)c2)cc1)C(C)=O | 8 | 1 | x | u | 27 | -3 | -12 | 14
COC(=O)c1cc(NC(=O)COc2c(C)cc(Cl)cc2Cl)cc(C(=O)OC)c1 | x | x | 0 | x | x | x | x | x
C[C@H](CO)N1C[C@H](C)[C@H](CN(C)S(=O)(=O)c2cccc(F)c2)Oc2ncc(C#CC3CCCC3)cc2C1=O | -41 | -2 | 0 | 100 | x | x | x | x
COc1cccc(-c2ccc3c(c2)[C@H]2[C@H](CCN2C(=O)C2CCOCC2)[C@H](CO)N3)c1 | -24 | -2 | x | u | 103* | 65 | 3 | 20
CCC(=O)N(C)C[C@@H]1Oc2cc(C#CCC3CCCC3)ccc2S(=O)(=O)N([C@@H](C)CO)C[C@H]1C | -56 | -6 | 0 | 129* | 109* | 77 | 9 | 104*
CCCC#Cc1ccc2c(c1)O[C@H](CN(C)S(=O)(=O)c1cccc(F)c1)[C@H](C)CN([C@H](C)CO)S2(=O)=O | -49 | 1 | 0 | 122* | 103* | 108* | 16 | 75*
CN(C)C(=O)c1cccc(-c2ccc([C@H]3[C@@H](CO)N4CCCCN(CCC(F)(F)F)C[C@H]34)cc2)c1 | -17 | -1 | x | 103* | 99* | 72 | -22 | 29
Cc1c(C(=O)Nc2ccccc2C(=O)NCc2ccco2)cccc1[N+](=O)[O-] | x | x | 0 | x | x | x | x | x
C[C@H]1CN([C@@H](C)CO)S(=O)(=O)c2ccc(C#CCN(C)C)cc2O[C@H]1CN(C)C(=O)C1CC1 | -4 | 3 | x | 89 | x | x | x | x
COc1ccc(S(=O)(=O)Nc2ccc3c(c2)C(=O)N([C@H](C)CO)C[C@H](C)[C@@H](CN(C)Cc2ccc(Cl)c(Cl)c2)OCCCC[C@H](C)O3)cc1 | -62 | 0 | -1 | 63 | x | x | x | x
COc1ccc(S(=O)(=O)N(C)C[C@H]2OCCCC[C@@H](C)Oc3ccc(NS(=O)(=O)c4ccc(F)cc4)cc3C(=O)N([C@H](C)CO)C[C@H]2C)cc1 | -74 | -2 | 0 | 114* | 106* | 75 | -17 | -17
C[C@@H]1CN([C@@H](C)CO)S(=O)(=O)c2ccc(/C=C/c3ccccc3)cc2O[C@H]1CN(C)C(=O)Nc1cccc(F)c1 | -50 | 0 | -3 | 127* | 95* | 97* | 49* | 80*
CC(C)C#Cc1ccc([C@@H]2[C@@H](CO)N(C(=O)C3CCC3)[C@H]2C#N)cc1 | -8 | 0 | x | 100* | 100* | 69 | 2 | 31*
Cc1ccc(C)c(-n2nnnc2SCC(=O)Nc2ccccc2[N+](=O)[O-])c1 | x | x | 0 | x | x | x | x | x
Cc1ccc(S(=O)(=O)N2CC[C@@H]3[C@H]2c2cc(-c4ccccc4F)ccc2N[C@@H]3CO)cc1 | 9 | 0 | x | u | 99* | 76 | 38* | 100*
SMILES | Pf Dd2 growth | KDM4C inh | IDH1 mut inh | T cruzi growth-1 | T cruzi growth-2 | T cruzi growth-3 | 3T3 cytotox | NIH3T3 tox 2
COc1ccccc1C#Cc1ccc2c(c1)O[C@@H](CN(C)Cc1ccccc1)[C@@H](C)CN([C@H](C)CO)S2(=O)=O | -6 | 4 | 0 | 122* | 107* | 113* | -27 | -39
O=C(Nc1cc(F)ccc1F)N1CCCCN2[C@H](CO)[C@H](c3ccc(-c4ccncc4)cc3)[C@@H]2C1 | 12 | -2 | x | 76 | x | x | x | x
CN1[C@@H]2c3ccc(-c4ccncc4)c(=O)n3C[C@@H]2[C@@H](CO)[C@@H]1C(=O)NC1Cc2ccccc2C1 | -4 | 3 | x | 16 | x | x | x | x
C[C@@H]1CN([C@@H](C)CO)C(=O)c2cc(C#Cc3ccccc3F)cnc2O[C@@H]1CN(C)S(=O)(=O)c1ccccc1F | -61 | -5 | -3 | 98* | 95* | 80 | 56* | 61*
CN1c2ccc(Br)cc2[C@H]2[C@H](CCN2S(=O)(=O)c2cccc(F)c2)[C@H]1CO | 30 | 0 | x | u | 97* | 55 | -11 | 27
CC(Oc1ccc(Br)cc1)C(=O)NCCN1CCOCC1 (configuration not stated) | x | x | 0 | x | x | x | x | x
COc1cccc(-c2ccc([C@H]3[C@@H](CO)N4CCCCN(Cc5cncnc5)C[C@@H]34)cc2)c1 | 13 | -2 | x | 88 | x | x | x | x
COc1ccc(S(=O)(=O)Nc2ccc3c(c2)C(=O)N([C@@H](C)CO)C[C@@H](C)[C@H](CN(C)S(=O)(=O)c2ccc(OC)cc2)OCCCC[C@@H](C)O3)cc1 | -47 | -1 | x | u | 108* | 69 | 6 | 23
Cc1ccc(-c2csc3ncnc(SCC(=O)c4ccc(F)cc4)c23)cc1 | x | x | 1 | x | x | x | x | x
C[C@H]1CCCCO[C@@H](CN(C)Cc2ccncc2)[C@@H](C)CN([C@@H](C)CO)C(=O)c2cc(NC(=O)Cc3ccccc3)ccc2O1 | -55 | 4 | 4 | 99* | 104* | 86 | -27 | -16
OC[C@H]1[C@H](c2ccc(-c3ccccc3F)cc2)[C@H]2CN(Cc3cccnc3)CCCCN21 | 14 | 0 | x | 72 | x | x | x | x
